Assay results as given in ChEMBL document CHEMBL4477183, “Antimicrobial Peptide from the Wild Bee Hylaeus signatus Venom and Its Analogues: Structure-Activity Study and Synergistic Effect with Antibiotics” (J Nat Prod, 2016).
Converted amounts (≈) assume the structure as drawn. The source made the active and inactive calls. The calls are words filed in the database; no cut-off is given here.

Assays:
Pseudomonas aeruginosa [1] = assay: Induction of cell permeabilization in Pseudomonas aeruginosa assessed as propidium iodide uptake at 4 uM after 10 mins; assay type: functional, organism-based
Staphylococcus aureus [2] = assay: Antimicrobial activity against Staphylococcus aureus clinical isolates from university hospital in Motol assessed as reduction in bacterial growth after 20 hrs by drop diffusion test; assay type: functional
Escherichia coli = assay: Antimicrobial activity against Escherichia coli assessed as reduction in bacterial growth after 20 hrs by […]; assay type: functional
Method in brief: (§1)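 Broth microdilution in LB (YPG for C. albicans) with 2-fold serial dilutions, final 0.1–100 μM. Mid-log cells grown 3–5 h at 37 °C were added at about 5 × 10^5 cfu/mL, then incubated 20 h at 37 °C with shaking. A540 was read every 15 min to build growth curves. Medium with cells served as growth control; at least three runs in duplicate.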

Pseudomonas aeruginosa [3] = assay: Antimicrobial activity against Pseudomonas aeruginosa 5482 assessed as reduction in bacterial growth after 20 hrs […]; assay type: functional; conditions: Pseudomonas aeruginosa, 5482, 20 h; method in brief: as §1
Pseudomonas aeruginosa [4] = assay: Antimicrobial activity against Pseudomonas aeruginosa clinical isolates assessed as reduction in bacterial growth after 20 hrs by […]; assay type: functional; method in brief: as §1
Pseudomonas aeruginosa [5] = assay: Bactericidal activity against Pseudomonas aeruginosa assessed as induction of bacteria killing at 20 uM after 4 hrs by time kill assay; assay type: functional, organism-based
Method in brief: (§2)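 P. aeruginosa grown at 37 °C with shaking to mid-log phase, then diluted in fresh LB to about 5 × 10^5 cfu/mL. This inoculum was mixed 1:1 with LB containing the agent and shaken at 37 °C for 4 h. Samples were taken at 0–240 min, serially diluted in 0.9% NaCl and plated on LB agar overnight at 37 °C; viable counts are given as cfu/mL. LB-only growth control; means of four independent runs, SEM.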

Pseudomonas aeruginosa [6] = assay: Bactericidal activity against Pseudomonas aeruginosa assessed as reduction in bacterial count at 20 uM after 4 hrs by time kill assay; assay type: functional
Method in brief: (§3)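 P. aeruginosa inoculum about 5 × 10^5 cfu/mL in LB mixed 1:1 with LB alone or LB containing test agent at final 8, 24, 80 or 20 μM. Incubation was at 37 °C with shaking for 4 h. Aliquots taken at 0–240 min were serially diluted in 0.9% NaCl and plated on LB agar overnight at 37 °C. Viable cfu/mL were counted; means of four independent measurements.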

Staphylococcus aureus [7] = assay: Antimicrobial activity against Staphylococcus aureus 6271 assessed as reduction in bacterial growth after 20 hrs by broth microdilution assay; conditions: Staphylococcus aureus, 6271, 20 h
[8] = test system: Staphylococcus epidermidis; assay: Antimicrobial activity against Staphylococcus epidermidis assessed as reduction in bacterial growth after 20 hrs by broth microdilution assay
Staphylococcus aureus [9] = assay: Antimicrobial activity against Staphylococcus aureus clinical isolates from Liberec regional hospital assessed as reduction in bacterial growth after 20 hrs by broth microdilution assay
[10] = Hemolytic activity in human type RBC after 1 hr; assay type: ADME, cell-based, Erythrocyte; conditions: red blood cells (erythrocytes), read-out: LC50
Method in brief: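 Peptides at 2.5–400 μM were incubated with a 4% suspension of human erythrocytes in physiological solution for 1 h at 37 °C, then centrifuged at 250g for 5 min; supernatant A540 was read. Saline-treated cells gave 0% lysis and 0.2% Triton X-100 gave 100%. LC50 is the concentration lysing 50% of cells; duplicates in at least two independent experiments.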

Pseudomonas aeruginosa [11] = assay: Bacteriostatic activity against Pseudomonas aeruginosa assessed as induction of bacteria killing at 80 uM after 60 mins by time kill assay; assay type: functional, organism-based; method in brief: as §2
Pseudomonas aeruginosa [12] = assay: Bacteriostatic activity against Pseudomonas aeruginosa assessed as induction of bacteria killing at 80 uM after 3 hrs by time kill assay; assay type: functional, organism-based; method in brief: as §2
Candida albicans = assay: Antifungal activity against Candida albicans assessed as reduction in fungal growth after 20 hrs by […]; assay type: functional; method in brief: as §1
Micrococcus luteus = assay: Antimicrobial activity against Micrococcus luteus assessed as reduction in bacterial growth after 20 hrs by […]; assay type: functional; method in brief: as §1
Bacillus subtilis = assay: Antimicrobial activity against Bacillus subtilis assessed as reduction in bacterial growth after 20 hrs by […]; assay type: functional; method in brief: as §1
Staphylococcus aureus [13] = assay: Antimicrobial activity against Staphylococcus aureus clinical isolates assessed as FIC index in presence of amoxicillin after 20 hrs by drop diffusion test; assay type: functional
Pseudomonas aeruginosa [14] = assay: Antimicrobial activity against Pseudomonas aeruginosa clinical isolates assessed as FIC index in presence of tetracycline after 20 hrs by drop diffusion test; assay type: functional
Pseudomonas aeruginosa [15] = assay: Antimicrobial activity against Pseudomonas aeruginosa clinical isolates assessed as FIC index in presence of rifampicin after 20 hrs by drop diffusion test; assay type: functional
Pseudomonas aeruginosa [16] = assay: Ratio of MIC for Pseudomonas aeruginosa to PC50 for induction of permeabilization in Pseudomonas aeruginosa; assay type: functional
Method in brief: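 PC50: washed 10^8 cfu/mL cells in PBS pH 7 with PI 10 μg/mL, peptide 0.31–80 μM, 90 min at 37 °C dark, fluorescence 544/620 nm as % of 4 μM octenidine, interpolated from log-concentration curve.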

Pseudomonas aeruginosa [17] = assay: Bactericidal activity against Pseudomonas aeruginosa assessed as reduction in bacterial count at 8 uM after 60 mins by time kill assay; assay type: functional
Method in brief: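 Time-kill: P. aeruginosa (final about 5 × 10^5 cfu/mL) in LB with peptide (8 μM) or medium control was incubated 4 h at 37 °C with shaking. Samples were taken at 0–240 min, serially diluted in 0.9% NaCl and plated on LB agar overnight at 37 °C. Viable counts are given as cfu/mL; means of four independent measurements.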

Pseudomonas aeruginosa [18] = assay: Antimicrobial activity against Pseudomonas aeruginosa assessed as disruption of cell envelope at 30 uM after 60 mins by negative staining based TEM analysis; assay type: functional, organism-based
Method in brief: (§4)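 P. aeruginosa at 10^8 cfu/mL was exposed to peptide at 30 or 150 μM for 60 min, with untreated cells as control. Cells were centrifuged, washed twice in 0.9% NaCl and adsorbed 5–10 min on Parlodion-carbon-coated copper grids. They were negatively stained 30–40 s with 0.25% phosphotungstic acid (pH 7.3) plus 0.01% BSA, air-dried and imaged by TEM.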

Pseudomonas aeruginosa [19] = assay: Antimicrobial activity against Pseudomonas aeruginosa assessed as compact cell levels at 30 uM after 60 mins by negative staining based TEM analysis; assay type: functional; method in brief: as §4
Pseudomonas aeruginosa [20] = assay: Antimicrobial activity against Pseudomonas aeruginosa assessed as detached cell envelope at 30 uM after 60 mins by negative staining based TEM analysis; assay type: functional, organism-based; method in brief: as §4
Pseudomonas aeruginosa [21] = assay: Antimicrobial activity against Pseudomonas aeruginosa assessed as flagella attachment level at 30 uM after 60 mins by negative staining based TEM analysis; assay type: functional, organism-based; method in brief: as §4
Pseudomonas aeruginosa [22] = assay: Antimicrobial activity against Pseudomonas aeruginosa assessed as cell damage at 150 uM after 60 mins by negative staining based TEM analysis; assay type: functional, organism-based; method in brief: as §4
Pseudomonas aeruginosa [23] = assay: Antimicrobial activity against Pseudomonas aeruginosa assessed as cell envelope detachment at 150 uM after 60 mins by negative staining based TEM analysis; assay type: functional, organism-based; method in brief: as §4
Pseudomonas aeruginosa [24] = assay: Antimicrobial activity against Pseudomonas aeruginosa assessed as flagella detachment at 150 uM after 60 mins by negative staining based TEM analysis; assay type: functional, organism-based; method in brief: as §4
Pseudomonas aeruginosa [25] = assay: Induction of cell permeabilization in Pseudomonas aeruginosa assessed as propidium iodide uptake 10 to 100 mins; assay type: functional, organism-based
Method in brief: (§5)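 Mid-log P. aeruginosa was washed twice and resuspended in PBS (pH 7) at 10^8 cfu/mL with propidium iodide at 10 μg/mL. Peptide was added by 2-fold serial dilution in PBS (0.625–20 μM), with PBS as blank and octenidine dihydrochloride (4 μM final) as positive control. Plates were kept at 37 °C in the dark for 120 min, reading fluorescence (ex 544/em 620 nm) every minute. Means of at least three measurements.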

Pseudomonas aeruginosa [26] = assay: Antimicrobial activity against Pseudomonas aeruginosa assessed as induction of inner bacterial content leakage at 30 uM after 60 mins by TEM analysis; assay type: functional, organism-based; method in brief: as §4
Pseudomonas aeruginosa [27] = assay: Antimicrobial activity against Pseudomonas aeruginosa assessed as induction of cell integrity break down at 30 uM after 60 mins by TEM analysis; assay type: functional, organism-based; method in brief: as §4
Staphylococcus aureus [28] = assay: Antimicrobial activity against Staphylococcus aureus clinical isolates from Liberec regional hospital assessed as reduction in bacterial growth after 20 hrs by […]; assay type: functional; method in brief: as §1
Pseudomonas aeruginosa [29] = assay: Induction of cell permeabilization in Pseudomonas aeruginosa assessed as propidium iodide uptake at 5 to 10 uM after 10 mins; assay type: functional, organism-based; method in brief: as §5
Pseudomonas aeruginosa [30] = assay: Bactericidal activity against Pseudomonas aeruginosa assessed as reduction in bacterial count at 24 uM after 60 mins by time kill assay; assay type: functional; method in brief: as §3

Compound	MIC (Staphylococcus aureus [2])	MIC (Escherichia coli)	MIC (Pseudomonas aeruginosa [3])	MIC (Pseudomonas aeruginosa [4])	MIC (Staphylococcus aureus [7])	MIC [8]	MIC (Staphylococcus aureus [9])	HC50 at 1 h [10]	MIC (Candida albicans)	MIC (Micrococcus luteus)	MIC (Bacillus subtilis)	fractional inhibitory concentration index (FICI) (Staphylococcus aureus [13])	fractional inhibitory concentration index (FICI) (Pseudomonas aeruginosa [14])	fractional inhibitory concentration index (FICI) (Pseudomonas aeruginosa [15])	Ratio (Pseudomonas aeruginosa [16])	Activity (Pseudomonas aeruginosa [25])	Activity (Pseudomonas aeruginosa [27])	further results
CCCCCCCCN=c1ccn(CCCCCCCCCCn2ccc(=NCCCCCCCC)cc2)cc1	–	–	–	–	–	–	–	–	–	–	–	–	–	–	–	–	–	Activity (Pseudomonas aeruginosa [1]): Active
CO[C@H]1/C=C/O[C@@]2(C)Oc3c(C)c(O)c4c(O)c(c(/C=N/N5CCN(C)CC5)c(O)c4c3C2=O)NC(=O)/C(C)=C\C=C\[C@H](C)[C@H](O)[C@@H](C)[C@@H](O)[C@@H](C)[C@H](OC(C)=O)[C@@H]1C [RIFAMPIN]	< 0.1 µM	10 µM (≈ 8.23 µg/mL)	27 µM (≈ 22.2 µg/mL)	19 µM (≈ 15.6 µg/mL)	< 0.1 µM	< 0.1 µM	< 0.1 µM	–	–	–	–	–	–	–	–	–	–	Activity (Pseudomonas aeruginosa [5]): Active; fold change (FC) (Pseudomonas aeruginosa [6]): 3
CN(C)[C@@H]1C(O)=C(C(N)=O)C(=O)[C@@]2(O)C(O)=C3C(=O)c4c(O)cccc4[C@@](C)(O)[C@H]3C[C@@H]12 [TETRACYCLINE]	2 µM (≈ 0.889 µg/mL)	2.7 µM (≈ 1.2 µg/mL)	29 µM (≈ 12.9 µg/mL)	70 µM (≈ 31.1 µg/mL)	0.9 µM (≈ 0.4 µg/mL)	> 100 µM	1.1 µM (≈ 0.489 µg/mL)	> 200 µM	–	–	–	–	–	–	–	–	–	Activity (Pseudomonas aeruginosa [11]): inactive; Activity (Pseudomonas aeruginosa [12]): Active
H-GILSSLWKKLKKWIAK-NH2	2 µM	2.5 µM	13 µM	24 µM	2.5 µM	1.6 µM	1.8 µM	57 µM	13 µM	≤ 3 µM	≤ 7 µM	0.58	0.42	0.29	19	–	–	–
H-GIMSSLMKKLKKIIAK-NH2	23 µM	9 µM	5 µM	7.4 µM	32 µM	1.9 µM	7.6 µM	> 400 µM	5.2 µM	≤ 3 µM	≤ 7 µM	0.33	0.65	0.43	–	Active	Active	fold change (FC) (Pseudomonas aeruginosa [17]): 2; Activity (Pseudomonas aeruginosa [18]): Active; Activity (Pseudomonas aeruginosa [19]): 60%; Activity (Pseudomonas aeruginosa [20]): Active; Activity (Pseudomonas aeruginosa [21]): Active; Activity (Pseudomonas aeruginosa [22]): Active; Activity (Pseudomonas aeruginosa [23]): Active; Activity (Pseudomonas aeruginosa [24]): Active; Activity (Pseudomonas aeruginosa [26]): Active
H-GIWSSLLKKLKKIIAK-NH2	5.3 µM	1.6 µM	6.3 µM	21 µM	20 µM	1.5 µM	–	165 µM	16 µM	≤ 3 µM	≤ 7 µM	0.4	0.35	0.27	30	Dose-dependent effect	Dose-dependent effect	MIC (Staphylococcus aureus [28]): 4.6 µM; Activity (Pseudomonas aeruginosa [29]): Active; fold change (FC) (Pseudomonas aeruginosa [30]): 2
